Data set [1] relates to Trypanosoma brucei brucei. The data set can be described thus: Antitrypanosomal activity against Trypanosoma brucei brucei 427 after 48 hrs by alamar blue assay. It is filed as functional, organism-based. As to conditions: Trypanosoma brucei, 427, 48 h; read-out: EC50. On the technique in general: Resazurin is reduced to fluorescent resorufin, in cell work by metabolically active cells.

Data set [2] has as its system Trypanosoma brucei brucei. The data set can be described thus: Antitrypanosomal activity against diminazene-resistant Trypanosoma brucei brucei deltaTbat1-KO after 48 hrs by alamar blue assay. The class given is functional, organism-based.
For data set [3], the system named is Trypanosoma brucei brucei. The data set can be described thus: Antitrypanosomal activity against multidrug-resistant Trypanosoma brucei brucei B48 after 48 hrs by alamar blue assay. As to conditions: B48, 48 h. It is filed as functional, organism-based.
A further data set deals with Leishmania major. As to the kind of experiment: Antileishmanial activity against Leishmania major Friedlin promastigotes after 48 hrs by alamar blue assay. The class given is functional, organism-based. As to conditions: Leishmania major, Friedlin, 48 h; read-out: EC50. The gist of the method:
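L. major Friedlin promastigotes grown in HOMEM with 10% FBS at 25 °C. Alamar Blue fluorescence assay in 96-well plates. 3–6 independent experiments unless noted.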

A further data set relates to Leishmania mexicana. As to the kind of experiment: Antileishmanial activity against Leishmania mexicana MNYC/BZ/62/M379 amastigotes after 48 hrs by alamar blue assay. The class given is functional, organism-based. As to conditions: Leishmania mexicana, MNYC/BZ/62/M379, 48 h; read-out: EC50. The gist of the method: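 Axenic L. mexicana MNYC/BZ/62/M379 amastigotes kept at 33 °C under CO2 in Schneider's Drosophila medium with 20% FBS and 0.3% gentamycin. Alamar Blue fluorescence read-out.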

The next data set deals with HEK293. The data set can be described thus: Cytotoxicity against HEK293 cells after 16 hrs by alamar blue assay. As to conditions: Homo sapiens, HEK293, 16 h; read-out: EC50. The class given is cell-based, Homo sapiens. The procedure, abridged: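 HEK293T cells grown in DMEM-based medium with 10% newborn bovine serum at 37 °C, 5% CO2. Doubling dilutions of compound added for 16 h, then resazurin added. Fluorescence read at emission 590 nm after a further 24 h.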

Data set [4] has as its system Trypanosoma brucei brucei. As to the kind of experiment: Selectivity ratio of EC50 for Trypanosoma brucei brucei 427 to EC50 for Trypanosoma brucei brucei deltaTbat1-KO. It is filed as functional. The gist of the method:
(§1)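 T. b. brucei bloodstream forms (strain 427, its ΔTbAT1 clone, and the pentamidine-adapted B48 line derived from it) cultured in HMI9 with 10% FBS at 37 °C under CO2. EC50 for each line from the Alamar Blue fluorescence assay with sigmoid fitting, and the ratio taken between lines.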

A further data set has as its system Trypanosoma evansi. As to the kind of experiment: Antitrypanosomal activity against Trypanosoma evansi ITMAV170475 after 48 hrs by alamar blue assay. As to conditions: ITMAV170475, 48 h. It is filed as functional, organism-based. The procedure, abridged:
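Culture-adapted T. evansi ITMAV170475 seeded at 1.5 ×10⁵ trypanosomes/ml in HMI9/20% FBS. Exposed to compound for 48 h, then incubated with Alamar Blue for 24 h, all at 37 °C under CO2. Assay validated against hemocytometer cell counts. EC50 from a variable-slope sigmoid fit.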

The nature of data set [5]: Selectivity index, ratio of EC50 for HEK cells to EC50 for Trypanosoma brucei brucei 427. The class given is toxicity, cell-based, HEK293. As to conditions: human, HEK cells versus Trypanosoma brucei brucei 427; read-out: Ratio EC50.
The nature of data set [6]: Selectivity index, ratio of EC50 for HEK cells to EC50 for Trypanosoma brucei brucei B48. It is filed as toxicity, cell-based, HEK293. As to conditions: human, HEK cells versus Trypanosoma brucei brucei B48; read-out: Ratio EC50.
Data set [7] deals with Trypanosoma brucei brucei. The data set can be described thus: Selectivity ratio of EC50 for Trypanosoma brucei brucei B48 to EC50 for Trypanosoma brucei brucei 427. The class given is functional. The gist of the method:
as §1

Data set [8] deals with Trypanosoma brucei brucei. As to the kind of experiment: Selectivity ratio of EC50 for Trypanosoma brucei brucei 427 to EC50 for Trypanosoma brucei brucei B48. The class given is functional. The procedure, abridged:
as §1

Data set [9] concerns Trypanosoma brucei brucei. The data set can be described thus: Antitrypanosomal activity against Trypanosoma brucei brucei GUTat 3.1. It is filed as functional, organism-based.
Data set [10] is described as follows: Selectivity index, ratio of EC50 for HEK cells to EC50 for Leishmania major Friedlin promastigotes. The class given is toxicity, cell-based, HEK293. As to conditions: human, HEK cells versus Leishmania major Friedlin promastigotes; read-out: Ratio EC50. The procedure, abridged: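 Ratio of HEK EC50 to parasite EC50. For HEK293T cells in DMEM with 10% newborn bovine serum at 37 °C and 5% CO2, doubling dilutions of compound were added for 16 h, then Alamar Blue, and fluorescence (em 590 nm) was read after another 24 h. L. major Friedlin promastigotes were grown in HOMEM with 10% FBS at 25 °C and tested by Alamar Blue. EC50 values came from sigmoid non-linear regression.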

Nine molecules from ChEMBL document CHEMBL1154833, “Curcuminoid analogs with potent activity against Trypanosoma and Leishmania species” (Eur J Med Chem, 2010) can be followed below.

Broadly, the EC50 is the concentration that produces a half-maximal response.

Bounds are passed on as bounds.

Regarding `O=C(/C=C/c1ccc(O)cc1)CC(=O)/C=C/c1ccc(O)c(O)c1`, the EC50 amounted to 650 nM in [1]; 1800 nM in data set [2]; 1000 nM in data set [3]; 22 µM with Leishmania major; 21 µM in the data set with Leishmania mexicana; 30 µM in the data set on HEK293. In data set [4], the “Ratio EC50” value turned out to be 2.7.
Consider `COc1cc(CC/C=C/C(=O)CCc2ccc(O)c(OC)c2)ccc1O`, for which the EC50 in data set [1] was determined as 53 nM; in [2], 82 nM; in [3], 23 nM; in the data set with Leishmania major it was 8.9 µM; with Leishmania mexicana, 17 µM; in the data set on HEK293, 24 µM. Besides, in the data set with Trypanosoma evansi, the EC50 amounted to 170 nM. The values for the selectivity ratio in [5] and in [6] were 453 and greater than 1000, respectively.
For the molecule `C=CCOc1ccc(/C=C/C(=O)CC(=O)/C=C/c2ccc(OCC=C)c(OC)c2)cc1OC`, the EC50 in data set [1] is 1600 nM; in data set [2], 1900 nM; in data set [3], 5800 nM; in the data set with Leishmania major it was 25 µM; with Leishmania mexicana, greater than 100 µM; with HEK293, greater than 500 µM. Besides, in the data set on Trypanosoma evansi, the EC50 is 5600 nM. The “Ratio EC50” value in [7] is 3.6.
In the case of `COc1cc(/C=C/C(=O)CC(=O)/C=C/c2ccc(OCC=C(C)C)c(OC)c2)ccc1OCC=C(C)C`, the EC50 was 1200 nM in [1]; 1600 nM in data set [2]; 1300 nM in data set [3]; greater than 100 µM with Leishmania major; 27 µM with Leishmania mexicana; greater than 1000 µM in the data set with HEK293. Further, the selectivity ratio in data set [5] was greater than 1000.
As for `COc1ccc(CC/C=C/C(=O)CCc2ccc(OC)c(OC)c2)cc1OC`, the concentration for a half-maximal effect (EC50) in data set [1] was found to be 1900 nM; in [2], 1600 nM; in data set [3], 23 nM; with Leishmania major, 12 µM; with Leishmania mexicana, 28 µM; with HEK293, 26 µM. In addition, in [8], the “Ratio EC50” value amounted to 83.
`COc1cc(CC/C=C/C(O)CCc2ccc(O)c(OC)c2)ccc1O` (stereo unspecified): the EC50 was 40000 nM in data set [1]; 42000 nM in data set [2]; 6300 nM in data set [3]; 50 µM in the data set on Leishmania major; 64 µM in the data set on Leishmania mexicana; 130 µM in the data set with HEK293. In addition, the selectivity ratio in [5] was determined as 3.
`COc1cc(/C=C/C(=O)CC(=O)/C=C/c2ccc(O)c(OC)c2)ccc1O` [CURCUMIN]: the EC50 worked out at 2500 nM in data set [1]; 4700 nM in [2]; 2900 nM in [3]; 33 µM in the data set with Leishmania major; 16 µM in the data set on Leishmania mexicana; 37 µM in the data set with HEK293. The EC50 in the data set on Trypanosoma evansi was 2000 nM; in data set [9], 4.8 µM.
Regarding `CC(=O)NCC(=O)O.N=C(N)c1ccc(/N=N/Nc2ccc(C(=N)N)cc2)cc1` [DIMINAZEN ACETURATE], in data set [4], the “Ratio EC50” value was determined as 20.
With `COc1ccc(/C=C/C(=O)CC(=O)/C=C/c2ccc(OC)c(OC)c2)cc1OC` [TETRAMETHOXYCURCUMIN], the EC50 is 450 nM in data set [1]; 620 nM in data set [2]; 770 nM in [3]; 2.8 µM in the data set with Leishmania major; 10 µM with Leishmania mexicana; 200 µM in the data set on HEK293. The selectivity ratio in data set [10] is 70.
